Data set [1] in a line: folding enthalpy; higher = less favourable; fluorescence melt of hairpins on a sequencing array, two-state fit. The conditions noted are these: sodium 0.088 M. The procedure, abridged:
(§1)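 Hairpins were imaged by Cy3 fluorescence on a sequenced MiSeq flow cell with annealed Cy3 and quencher oligos, in 50 mM Na-HEPES pH 8.0, 25 mM NaCl, in 2.5 °C steps up to 60 °C. Bootstrapped two-state fits of normalised signals gave melting temperature and folding enthalpy. Four replicates were combined by inverse variance, and fitted temperatures were raised by 9.35 °C to match UV melts.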

The nature of data set [2]: melting temperature; fluorescence melt of hairpins on a sequencing array, two-state fit, raised by 9.35 °C to match UV melts. Conditions: sodium 0.088 M. An outline of the steps:
as §1

As to GTGAACGAAAGTTAGCAC ((((((....)))..))), in data set [1], the folding enthalpy was -12.5 kcal/mol. For the same sequence, the Tm in data set [2] is 29.1 °C.

Turning to GTGAACGGAAACGTTTGC (..((((....))))..), the folding enthalpy in data set [1] is -22.6 kcal/mol. Moreover, in data set [2], the Tm is 38.9 °C.

As for GTGAAGAAATTCAC (((((....))))), the folding enthalpy in data set [1] is -18.8 kcal/mol. Further, the Tm in data set [2] worked out at 38.3 °C.

Take GTGAAGACGAAAGTCCAC (((..(((....)))))): the folding enthalpy in data set [1] was -18.4 kcal/mol. In data set [2], the Tm was found to be 41.6 °C.

Turning to GTGAAGCGAAAGCTACAC (((.(((....))).))), in data set [1], the folding enthalpy is -30.1 kcal/mol. In addition, the Tm in data set [2] came to 55.7 °C.

GTGAAGCGAAAGCTGCAC (((.(((....))).))): the folding enthalpy in data set [1] was -35 kcal/mol. For the same sequence, the Tm in data set [2] was 61 °C.

Take GTGAAGGGAAACCCTCAC ((((.((....)).)))): the folding enthalpy in data set [1] is -26.9 kcal/mol. Also, the Tm in data set [2] was found to be 43.3 °C.

As for GTGAAGGGAAACTTTCAC (((((.(....).))))), the folding enthalpy in data set [1] is -24.8 kcal/mol. In data set [2], the Tm is 40.2 °C.

GTGAATCGAAAGATCCAC (((.(((....))).))): in data set [1], the folding enthalpy was -27.7 kcal/mol. Further, the Tm in data set [2] was 43.4 °C.

In the case of GTGACAACGAAAGTTCAC (((..(((....)))))), the folding enthalpy in data set [1] was -11.1 kcal/mol. For the same sequence, in data set [2], the Tm was determined as 34.8 °C.

Turning to GTGACACCGAAAGGTCAC (((..(((....)))))), the folding enthalpy in data set [1] is -25 kcal/mol. Moreover, the Tm in data set [2] came out at 47.8 °C.

Regarding GTGACACGAAAGTGCAC (((.(((....)))))), the folding enthalpy in data set [1] is -17.3 kcal/mol. Moreover, the Tm in data set [2] was 53.2 °C.

With GTGACATCGAAAGATCAC (((..(((....)))))), the folding enthalpy in data set [1] was -16.2 kcal/mol. The Tm in data set [2] is 33 °C.

As for GTGACCACGAAAGTGCAC (((..(((....)))))), the folding enthalpy in data set [1] is -12 kcal/mol. Also, the Tm in data set [2] amounted to 32 °C.

On to GTGACCCGAAAGGGACAC (((.(((....))).))), for which, in data set [1], the folding enthalpy was -40.2 kcal/mol. Besides, the Tm in data set [2] was found to be 61.8 °C.

For the sequence GTGACCGAAAGGTACCAC ((((((....)))..))), in data set [1], the folding enthalpy was -11.6 kcal/mol. For the same sequence, in data set [2], the Tm worked out at 35.1 °C.

Turning to GTGACCGAAAGGTCGCAC ((((((....)))..))), the folding enthalpy in data set [1] is -11.1 kcal/mol. Further, in data set [2], the Tm stood at 58.6 °C.

Turning to GTGACCGAAAGGTTACAC ((((((....)))..))), the folding enthalpy in data set [1] was -16.6 kcal/mol. In addition, in data set [2], the Tm turned out to be 49.8 °C.

GTGACCGAAAGGTTCCAC ((((((....)))..))): the folding enthalpy in data set [1] is -9.64 kcal/mol. Moreover, in data set [2], the Tm came out at 33.2 °C.

Consider GTGACCTCGAAAGAGCAC (((..(((....)))))), for which, in data set [1], the folding enthalpy was -14.8 kcal/mol. Also, the Tm in data set [2] worked out at 30.9 °C.

As to GTGACGCGAAAGCGCCAC (((.(((....))).))), in data set [1], the folding enthalpy is -33.9 kcal/mol. Besides, in data set [2], the Tm amounted to 68 °C.

Take GTGACGGGAAACCGTCGC (.(((((....))))).): in data set [1], the folding enthalpy was -24.8 kcal/mol. In data set [2], the Tm is 62.6 °C.

For the sequence GTGACGGGAAACCGTTAC ((.((((....)))).)), the folding enthalpy in data set [1] was -22.2 kcal/mol. In addition, the Tm in data set [2] came to 51.9 °C.

GTGACTGGAAACAATCAC ((((.((....)).)))): the folding enthalpy in data set [1] is -20.1 kcal/mol. In addition, the Tm in data set [2] was 36 °C.

For GTGAGACGAAAGTCCCAC (((.(((....))).))), the folding enthalpy in data set [1] was -27.3 kcal/mol. The Tm in data set [2] amounted to 50.4 °C.

As for GTGAGACGAAAGTCGCAC (((.(((....))).))), in data set [1], the folding enthalpy was -31.9 kcal/mol. The Tm in data set [2] stood at 64.5 °C.

Regarding GTGAGAGAAATCTCAC ((((((....)))))), the folding enthalpy in data set [1] is -32.4 kcal/mol. The Tm in data set [2] turned out to be 51.7 °C.

On to GTGAGAGGAAACCCTCAC (((((.(....).))))), for which the folding enthalpy in data set [1] is -26.2 kcal/mol. Further, the Tm in data set [2] turned out to be 43.5 °C.

As to GTGAGAGGAAACTCCCAC (((.(((....))).))), the folding enthalpy in data set [1] was -24.7 kcal/mol. Also, the Tm in data set [2] turned out to be 36.6 °C.

Turning to GTGAGAGGAAACTCTCGC (.(((((....))))).), the folding enthalpy in data set [1] was -27.2 kcal/mol. The Tm in data set [2] amounted to 51.2 °C.

Source of the values: the array DNA melting data of Ke et al. (doi:10.1101/2024.01.08.574731).
